Measured values reported in ChEMBL document CHEMBL3808334, “Synthesis and in vitro evaluation of novel triazine analogues as anticancer agents and their interaction studies with bovine serum albumin” (Eur J Med Chem, 2016).

What was measured:
Assay type in all cases: functional
[1] = Growth inhibition of human HOP62 cells incubated for 48 hrs by sulforhodamine B assay; settings: HOP-62, 48 h
Method in brief: (§1)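 Cells seeded at 5,000–40,000/well according to doubling time and preincubated 24 h at 37 °C, 5% CO2. Time-zero plates were TCA-fixed. DMSO concentrate was diluted in medium with 50 µg/ml gentamicin to give five concentrations (10-fold or ½ log steps), then exposed 48 h. Cells were TCA-fixed, stained with 0.4% SRB and read at 515 nm. Percent growth was taken against time-zero and control; GI50, TGI and LC50 derived.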

[2] = Growth inhibition of human SW620 cells assessed as cell growth at 10^-7 M incubated for 48 hrs by sulforhodamine B assay; settings: SW-620, 48 h, read-out: Activity
SK-MEL-28 = test: Growth inhibition of human SK-MEL-28 cells assessed as cell growth at 10^-6 M incubated for 48 hrs by sulforhodamine B assay; settings: SK-MEL-28, 48 h, read-out: Activity
A549 = test: Growth inhibition of human A549/ATCC cells incubated for 48 hrs by sulforhodamine B assay; settings: A549, 48 h
Method in brief: (§2)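 Five-dose assay: five concentrations from 10-fold or ½-log serial dilutions. Cells are plated at 5,000–40,000 per well according to doubling time, grown 24 h, then exposed 48 h at 37 °C, 5% CO₂. Fixed with cold 50% TCA (final addition) for 60 min at 4 °C and stained with 0.4% SRB in 1% acetic acid. Bound dye is solubilized in 10 mM Tris base and read at 515 nm. GI₅₀ is where [(Ti−Tz)/(C−Tz)]×100 = 50, with a time-zero plate as Tz.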

[3] = Growth inhibition of human OVCAR8 cells assessed as cell growth at 10^-8 M incubated for 48 hrs by sulforhodamine B assay; settings: OVCAR-8, 48 h, read-out: Activity
EKVX = test: Growth inhibition of human EKVX cells assessed as cell growth at 10^-5 M incubated for 48 hrs by sulforhodamine B assay; settings: read-out: Activity; method in brief: as §1
[4] = Growth inhibition of human breast cancer cells incubated for 48 hrs by sulforhodamine B assay; settings: Cancer cell lines; for CC50: read-out: LC50 (the source's name)
[5] = Growth inhibition of human OVCAR5 cells assessed as cell growth at 10^-8 M incubated for 48 hrs by sulforhodamine B assay; settings: OVCAR-5, 48 h, read-out: Activity
NCI-H522 = test: Growth inhibition of human NCI-H522 cells assessed as cell growth at 10^-5 M incubated for 48 hrs by sulforhodamine B assay; settings: NCI-H522, 48 h, read-out: Activity
[6] = Growth inhibition of human RPMI8226 cells assessed as cell growth at 10^-8 M incubated for 48 hrs by sulforhodamine B assay; settings: RPMI-8226, 48 h, read-out: Activity
MDA-MB-468 = test: Growth inhibition of human MDA-MB-468 cells assessed as cell growth at 10^-5 M incubated for 48 hrs by sulforhodamine B assay; settings: MDA-MB-468, 48 h, read-out: Activity
786-0 = test: Growth inhibition of human 786-0 cells incubated for 48 hrs by sulforhodamine B assay; settings: 786-0, 48 h; method in brief: as §2
ACHN [7] = test: Growth inhibition of human ACHN cells assessed as cell growth at 10^-7 M incubated for 48 hrs by sulforhodamine B assay; settings: read-out: Activity; method in brief: as §2
A498 = test: Growth inhibition of human A498 cells assessed as cell growth at 10 uM incubated for 48 hrs by sulforhodamine B assay; settings: A498, 48 h, read-out: Activity
Method in brief: (§3)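 One-dose screen at 10 µM final. Cells are plated at 5,000–40,000 per well according to doubling time and preincubated 24 h at 37 °C, 5% CO₂. Compound (DMSO stock diluted in medium with 50 µg/ml gentamicin) is then added for 48 h. Growth percent is read by sulforhodamine B staining, absorbance at 515 nm.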

MCF7 = test: Growth inhibition of human MCF7 cells assessed as cell growth at 10^-4 M incubated for 48 hrs by sulforhodamine B assay; settings: MCF7, 48 h, read-out: Activity
MDA-MB-231 = test: Growth inhibition of human MDA-MB-231 cells assessed as cell growth at 10 uM incubated for 48 hrs by sulforhodamine B assay; settings: MDA-MB-231, 48 h, read-out: Activity
KM12 = test: Growth inhibition of human KM12 cells assessed as cell growth at 10^-7 M incubated for 48 hrs by sulforhodamine B assay; settings: KM12, 48 h, read-out: Activity
[8] = Growth inhibition of human SF295 cells incubated for 48 hrs by sulforhodamine B assay; settings: SF-295, 48 h
Method in brief: (§4)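 Cells were plated at 5,000–40,000 per well according to doubling time and preincubated 24 h at 37 °C in 5% CO2; time-zero plates were then TCA-fixed. Five concentrations (10-fold or ½-log dilutions, DMSO stock) were incubated 48 h. Cells were TCA-fixed, stained with 0.4% SRB and read at 515 nm. GI50 was taken where [(Ti−Tz)/(C−Tz)]×100 = 50.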

[9] = Growth inhibition of human UACC62 cells assessed as cell growth at 10^-8 M incubated for 48 hrs by sulforhodamine B assay; settings: UACC-62, 48 h, read-out: Activity
[10] = Growth inhibition of human LOXIMVI cells assessed as cell growth at 10^-6 M incubated for 48 hrs by sulforhodamine B assay; settings: LOX IMVI, read-out: Activity
[11] = Growth inhibition of human HCC2998 cells assessed as cell growth at 10^-8 M incubated for 48 hrs by sulforhodamine B assay; settings: HCC 2998, 48 h, read-out: Activity; method in brief: as §1
MDA-MB-435 = test: Growth inhibition of human MDA-MB-435 cells incubated for 48 hrs by sulforhodamine B assay; settings: MDA-MB-435, 48 h; method in brief: as §4
ACHN [12] = test: Growth inhibition of human ACHN cells assessed as cell growth at 10 uM incubated for 48 hrs by sulforhodamine B assay; settings: read-out: Activity; method in brief: as §3
[13] = Growth inhibition of human HOP62 cells assessed as cell growth at 10^-4 M incubated for 48 hrs by sulforhodamine B assay; settings: HOP-62, 48 h, read-out: Activity
[14] = read-out: LC50 (the source's name)
[15] = read-out: pLC50 (the source's name) (converted)

Fc1ccc(-c2nc(Nc3ccc(-c4nc5ccccc5[nH]4)cc3)nc(N3CCOCC3)n2)cc1
GI50 ([1]; read-out: GI50): 2.11 µM | LC50 ([1]; read-out: LC50): > 100 µM | TGI ([1]; read-out: TGI): 5.3 µM | GI50 ([1]; read-out: pGI50 (converted)): 2.09 µM | LC50 ([1]; read-out: pLC50 (converted)): > 100 µM | TGI ([1]; read-out: pTGI (converted)): 5.25 µM | growth at 0.1 µM [2]: 100% | growth at 1 µM (SK-MEL-28): 84% | GI50 (A549; read-out: GI50): 3.24 µM | CC50 (A549; [14]): > 100 µM | TGI (A549; read-out: TGI): > 100 µM | GI50 (A549; read-out: pGI50 (converted)): 3.24 µM | CC50 (A549; [15]): > 100 µM | TGI (A549; read-out: pTGI (converted)): > 100 µM | growth at 0.01 µM [3]: 101% | growth at 10 µM (EKVX): 3% | GI50 [4]: 2.09 µM | TGI [4]: 5.55 µM | CC50 [4]: > 100 µM | growth at 0.01 µM [5]: 93% | growth at 10 µM (NCI-H522): -30% | growth at 0.01 µM [6]: 100% | growth at 10 µM (MDA-MB-468): -14% | GI50 (786-0; read-out: GI50): 1.44 µM | CC50 (786-0; [14]): 7.24 µM | TGI (786-0; read-out: TGI): 3.23 µM | GI50 (786-0; read-out: pGI50 (converted)): 1.45 µM | CC50 (786-0; [15]): 7.24 µM | TGI (786-0; read-out: pTGI (converted)): 3.24 µM | growth at 0.1 µM (ACHN [7]): 95% | growth at 10 µM (A498): -32.1% | growth at 100 µM (MCF7): 1% | growth at 10 µM (MDA-MB-231): 5.74% | growth at 0.1 µM (KM12): 98% | GI50 ([8]; read-out: GI50): 1.59 µM | CC50 [8, 14]: > 100 µM | TGI ([8]; read-out: TGI): 4.7 µM | GI50 ([8]; read-out: pGI50 (converted)): 1.58 µM | CC50 [8, 15]: > 100 µM | TGI ([8]; read-out: pTGI (converted)): 4.68 µM | growth at 0.01 µM [9]: 91% | growth at 1 µM [10]: 91% | growth at 0.01 µM [11]: 99% | GI50 (MDA-MB-435; read-out: GI50): 1.94 µM | TGI (MDA-MB-435; read-out: TGI): 4.04 µM | GI50 (MDA-MB-435; read-out: pGI50 (converted)): 1.95 µM | TGI (MDA-MB-435; read-out: pTGI (converted)): 4.07 µM | growth at 10 µM (ACHN [12]): 9% | growth at 100 µM [13]: -33%

c1ccc2[nH]c(-c3ccc(Nc4nc(N5CCCCC5)nc(N5CCOCC5)n4)cc3)nc2c1
GI50 ([1]; read-out: GI50): 1.92 µM | LC50 ([1]; read-out: LC50): 9.73 µM | TGI ([1]; read-out: TGI): 4.32 µM | GI50 ([1]; read-out: pGI50 (converted)): 1.91 µM | LC50 ([1]; read-out: pLC50 (converted)): 9.77 µM | TGI ([1]; read-out: pTGI (converted)): 4.37 µM | growth at 0.1 µM [2]: 92% | growth at 1 µM (SK-MEL-28): 87% | GI50 (A549; read-out: GI50): 3.27 µM | CC50 (A549; [14]): > 100 µM | TGI (A549; read-out: TGI): 13.2 µM | GI50 (A549; read-out: pGI50 (converted)): 3.24 µM | CC50 (A549; [15]): > 100 µM | TGI (A549; read-out: pTGI (converted)): 13.2 µM | growth at 0.01 µM [3]: 96% | growth at 10 µM (EKVX): 5% | GI50 [4]: 2.36 µM | TGI [4]: 6.72 µM | CC50 [4]: 92.7 µM | growth at 0.01 µM [5]: 101% | growth at 10 µM (NCI-H522): -24% | growth at 0.01 µM [6]: 97% | growth at 10 µM (MDA-MB-468): -24% | GI50 (786-0; read-out: GI50): 1.54 µM | CC50 (786-0; [14]): 6.68 µM | TGI (786-0; read-out: TGI): 3.21 µM | GI50 (786-0; read-out: pGI50 (converted)): 1.55 µM | CC50 (786-0; [15]): 6.61 µM | TGI (786-0; read-out: pTGI (converted)): 3.24 µM | growth at 0.1 µM (ACHN [7]): 95% | growth at 10 µM (A498): -28.6% | growth at 100 µM (MCF7): -5% | growth at 10 µM (MDA-MB-231): 23.1% | growth at 0.1 µM (KM12): 103% | GI50 ([8]; read-out: GI50): 1.85 µM | CC50 [8, 14]: 34.6 µM | TGI ([8]; read-out: TGI): 4.6 µM | GI50 ([8]; read-out: pGI50 (converted)): 1.86 µM | CC50 [8, 15]: 34.7 µM | TGI ([8]; read-out: pTGI (converted)): 4.57 µM | growth at 0.01 µM [9]: 96% | growth at 1 µM [10]: 89% | growth at 0.01 µM [11]: 98% | GI50 (MDA-MB-435; read-out: GI50): 2.06 µM | CC50 (MDA-MB-435; [14]): > 100 µM | TGI (MDA-MB-435; read-out: TGI): 4.59 µM | GI50 (MDA-MB-435; read-out: pGI50 (converted)): 2.04 µM | CC50 (MDA-MB-435; [15]): > 100 µM | TGI (MDA-MB-435; read-out: pTGI (converted)): 4.57 µM | growth at 10 µM (ACHN [12]): 22.9% | growth at 100 µM [13]: -55%
